Most compounds without a hit are left out; they make up all but 1.7% or so of the library.
Myeloid diff 2 = induction of myeloid progenitor differentiation, primary screen, cell-based, flow cytometry, MLPCN library; ER-HoxA9 myeloid progenitors, lysozyme-GFP differentiation; calls only at 10 µM; 1% of 360,000 active; AID 624256, 2012;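 active = normalized GFP-positive differentiation at or above the plate's own cutoff, the solvent-only control mean plus 3 SD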;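 also: cells exposed to compound for four days before flow analysis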
Vif inh = HIV Vif self-association inhibitors, primary screen, imaging, HEK293T, single point; AID 602346, 2012; 0.35% of 340,000 active; HEK293T cells, Vif self-association by quenched fluorescence, 24 h; inhibition, % at 7.49 µM; in the data active = inhibition above about 50%, passing the limit was not always enough
T cell HTS = modulators of CD8 T cell-vesicle binding, primary screen, mouse 2C CD8+ T cells, flow cytometry; response (vesicle binding), % at 7 µM; 2C CD8+ T cell-vesicle binding; active compounds read low; 0.068% of 330,000 active;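 active = response, share of CD8 T cells binding vesicles, and their 90th percentile fluorescence all below set limits, cut at about 80% in these data, passing the limit was not always enough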;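 also: values below 100% mean blocked vesicle binding to the CD8+ T cells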
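Assay system: 2C TCR transgenic mouse naive CD8+ T cells, MACS-purified | Read-out: CD8+ gate FL2 mean fluorescence as % of same-row positive control | Signal: High-throughput flow cytometry with anti-B7-1 and anti-CD8 staining | Timing: Binding step 1.5 h, 37 °C, antibody labelling 20 min, ice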
DSG3 Ab inh = inhibitors of pemphigus antibody binding to DSG3, primary screen, biochemical, bead-based, flow cytometry, scFv-GFP | Desmoglein-3 (Homo sapiens), P32926 | DSG3-coupled beads, scFv-anti-DSG3-GFP binding; active compounds read low | binding (percent of control), % at 10 µM | 0.48% of 310,000 active | AID 588358, 2011;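 active = binding more than 3 SD below its plate's average and above zero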;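 also: hits lower antibody fragment binding to DSG3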
Myeloid diff = inducers of myeloid progenitor differentiation, confirmation, cell-based, GFP/Mac1 flow cytometry, cherry pick 01 | ER-HoxA9 myeloid progenitors, GFP/Mac1 double-positive flow | shares compounds with Myeloid diff 2 | calls only | AID 651706, 2012 | 2% of 2,300 active;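 active = share of green or green-and-red cells above 9 and 9% in run 1 or 4 and 3% in run 2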
GFP autofluor = flagged as fluorescent in myeloid differentiation counter-screen; shares compounds with Myeloid diff 2; ER-HoxA9 myeloid progenitors, no estrogen, GFP autofluorescence flow cytometry; vehicle wells 0%, positive control 100%; fluorescence response, % (concentration not given with the values); 7.4% of 2,300 active;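 active = over 5% cells positive for green fluorescent reporter, or over 2% positive for both it and APC stain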;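 also: range taken on the double positive population between DMSO and positive control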
An asterisk follows results filed as active; i = inactive; ? = inconclusive; / = no result shown; + = active, no number.

SMILES	Myeloid diff 2	Vif inh	T cell HTS	DSG3 Ab inh	Myeloid diff	GFP autofluor
CCc1ccc(NC2CC(=O)N(c3ccc(OC)cc3OC)C2=O)cc1 (configuration not stated)	i	1	209	111	i	1
CCn1c(CNC(=O)COc2ccc(C(C)C)cc2)nnc1SCC(=O)Nc1ccc(F)cc1	i	-3	111	102	i	0
Oc1ccc(Cl)cc1C=Nc1ccc2c3c(cccc13)CC2	i	/	218	117	/	/
Cc1cc(=O)oc2cc(OCc3ccc(S(=O)(=O)N4CCOCC4)cc3)ccc12	+	1	422	97	i	0
Cc1nnc(Cc2ccco2)c2n[nH]c(C)c12	i	3	/	107	/	/
O=C(NC1CCCCCCC1)C1CCN(c2nc3ccccc3o2)CC1	i	-8	607	96	i	1
CC(C)CSc1ncnc2c1oc1nc3c(cc12)COC(C)(C)C3	i	-3	108	94	i	2
COc1cccc(-c2nc(CN3CCN(C(=O)c4ccco4)CC3)c(C)o2)c1OC	i	25	/	101	/	/
C=CCC[C@@H](CCCCC)OC(=O)/C=C/[C@H](O)[C@@H](O)C[C@H](O)CC=C	+	/	/	/	i	0
O=C(CN1C(=O)NC(Cc2ccccc2)C1=O)Nc1ccccc1OC(F)F (configuration not stated)	i	5	287	108	/	/
Cc1cc(C)n(-c2cccc(Cl)c2C#N)n1	i	3	483	115	/	/
Cc1ccc(NC(=O)COC(=O)CN2C(=O)NC3(CCCC3)C2=O)cc1F	i	2	295	100	i	1
COC1=CC(=O)OC(c2ccc(C#N)cc2)C1 (configuration not stated)	i	/	/	/	/	/
COc1ccc(CN2C(=O)CCC2(C)c2nnnn2-c2ccc3c(c2)OCCO3)cc1 (configuration not stated)	i	/	/	/	/	/
O=C(COC(=O)c1ccc(NS(=O)(=O)c2cccs2)cc1O)NCc1ccccc1	i	-3	105	/	i	0
CC(C)N1CC(=O)N2CSCC2C1=O (configuration not stated)	i	/	/	/	/	/
CC1(C)CC(=O)C=C(C#CC2(O)CCCCC2)C1	?	5	/	104	i	0
COc1ccc(-c2nnc(NC(=O)c3ccc(S(=O)(=O)N4COCC4(C)C)cc3)o2)cc1	i	5	371	/	i	5.3*
COc1ccc(/C=C/C(=O)Nc2ccc(C)c(S(=O)(=O)N3CCOCC3)c2)cc1	i	-30	166	101	i	0
O=C1NN=C2CCCCCC12 (configuration not stated)	i	/	/	110	/	/
COC(=O)[C@@]1(C)[C@H]2C(=O)N(C)C(=O)[C@H]2[C@H]2CN=C(SC)N21	i	6	/	100	/	/
Cc1ccc([C@H]2C[C@H](n3cc(C4CC4)nn3)[C@@H](O)CN2Cc2cccs2)cc1	i	8	/	/	i	1
O=C(Nc1ccc(Cc2ccncc2)cc1)C1CCC(N2C(=O)C3C4C=CC(C5CC45)C3C2=O)CC1 (configuration not stated)	+	-36	238	/	i	1
Cc1cc(=O)n2c3ccccc3n(CC(O)CN3CCCCC3)c2c1C#N (configuration not stated)	+	4	153	114	i	0
COc1ccccc1-n1c(CNc2ccc(F)cc2)nnc1SCC(=O)Nc1cc(C)on1	i	13	208	103	i	0
CN(CC(=O)Nc1cccc(F)c1)C(=O)c1cc(S(=O)(=O)N2CCCCC2)ccc1N1CCOCC1	i	/	356	102	/	/
CCC(C)Nc1nc2c(c(=O)[nH]c(=O)n2C)n1CCC(C)C (configuration not stated)	+	3	408	108	i	1
COc1ccc(-n2c(O)c(/C=N/NS(=O)(=O)c3ccc(C)c([N+](=O)[O-])c3)c3ccccc3c2=O)cc1OC	i	8	276	127	/	/
